Assay results taken from ChEMBL document CHEMBL1137696, “Preparation and in vitro evaluation of benzylsulfanyl benzoxazole derivatives as potential antituberculosis agents” (2009).
≈ marks a conversion by molar mass, not a printed value.

How the values were obtained:
Type in all cases: functional
[1] = system: Mycobacterium tuberculosis; test: Antimycobacterial activity against multidrug-resistant Mycobacterium tuberculosis 7357/98 after 14 days by micromethod; details: 7357/98, 336 h
How it was run: (§1)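 MIC by micromethod in Šula semisynthetic medium. Compounds added as DMSO solutions at 1000, 500, 250, 125, 62, 32, 16, 8, 4 and 2 µmol/L. Incubated at 37 °C and read at 14 and 21 days. MIC taken as the lowest concentration that inhibited mycobacterial growth, expressed in µmol/L. INH run as standard. Strains from CNCTC.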

[2] = system: Mycobacterium tuberculosis; test: Antimycobacterial activity against multidrug-resistant Mycobacterium tuberculosis 7357/98 after 21 days by micromethod; details: 7357/98, 504 h; how it was run: as §1
[3] = system: Mycobacterium tuberculosis; test: Antimycobacterial activity against isoniazid and streptomycin-resistant Mycobacterium tuberculosis 4166/04 after 14 days by micromethod; details: 4166/04, 336 h; how it was run: as §1
[4] = system: Mycobacterium tuberculosis; test: Antimycobacterial activity against isoniazid and streptomycin-resistant Mycobacterium tuberculosis 4166/04 after 21 days by micromethod; details: 4166/04, 504 h; how it was run: as §1
[5] = system: Mycobacterium tuberculosis; test: Antimycobacterial activity against multidrug-resistant Mycobacterium tuberculosis 4977/03 after 14 days by micromethod; details: 4977/03, 336 h; how it was run: as §1
[6] = system: Mycobacterium tuberculosis; test: Antimycobacterial activity against multidrug-resistant Mycobacterium tuberculosis 4977/03 after 21 days by micromethod; details: 4977/03, 504 h; how it was run: as §1
[7] = system: Mycobacterium tuberculosis; test: Antimycobacterial activity against multidrug-resistant Mycobacterium tuberculosis 550/04 after 14 days by micromethod; details: 550/04, 336 h; how it was run: as §1
[8] = system: Mycobacterium tuberculosis; test: Antimycobacterial activity against multidrug-resistant Mycobacterium tuberculosis 550/04 after 21 days by micromethod; details: 550/04, 504 h; how it was run: as §1

SMILES | MIC [1] | MIC [2] | MIC [3] | MIC [4] | MIC [5] | MIC [6] | MIC [7] | MIC [8]
NC(=S)c1ccc(CSc2nc3ccccc3o2)cc1 | 32 µM (≈ 9.61 µg/mL) | 32 µM (≈ 9.61 µg/mL) | 8 µM (≈ 2.4 µg/mL) | 16 µM (≈ 4.81 µg/mL) | 32 µM (≈ 9.61 µg/mL) | 32 µM (≈ 9.61 µg/mL) | 8 µM (≈ 2.4 µg/mL) | 16 µM (≈ 4.81 µg/mL)
O=[N+]([O-])c1cc(CSc2nc3ccccc3o2)cc([N+](=O)[O-])c1 | 4 µM (≈ 1.33 µg/mL) | 4 µM (≈ 1.33 µg/mL) | 2 µM (≈ 0.663 µg/mL) | 4 µM (≈ 1.33 µg/mL) | 2 µM (≈ 0.663 µg/mL) | 2 µM (≈ 0.663 µg/mL) | 2 µM (≈ 0.663 µg/mL) | 4 µM (≈ 1.33 µg/mL)
